Consider 2 compounds from ChEMBL document CHEMBL1154886, “DNA-damaging, mutagenic, and clastogenic activities of gentiopicroside isolated from Cephalaria kotschyi roots” (J Nat Prod, 2010).

Data set [1] can be described thus: Mutagenic activity in Salmonella typhimurium TA97a assessed as increase in number of revertants at 0.002 ug/plate by Ames test absence of S9 fraction (Rvb=146+/- 8). Particulars: salmonella enterica subsp. enterica serovar typhimurium. The class given is toxicity. The procedure, abridged:
(§1)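 Microsuspension Ames test, with and without rat liver S9 mix. The S9 is from male Sprague-Dawley rats given Aroclor 1254 (26 mg/mL protein); the final mix is 4% S9, 10 mM G6P and 8 mM NADP. Triplicate plates are incubated 48 h at 37 °C and colonies counted automatically. Values are mean ± SD revertants per plate, tested against spontaneous revertants (Rvb) by Dunnett test.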
On the technique in general: The Ames test uses bacterial strains that need an amino acid and regain growth without it when mutated back.

The nature of data set [2]: Mutagenic activity in Salmonella Typhimurium TA102 assessed as increase in number of revertants at 60 ug/plate by Ames test presence of S9 fraction (Rvb=369+/-34). The class given is toxicity. The settings on record: salmonella enterica subsp. enterica serovar typhimurium. The essentials:
as §1

A short description of data set [3]: Mutagenic activity in Salmonella typhimurium TA98 assessed as increase in number of revertants at 60 ug/plate by Ames test absence of S9 fraction (Rvb=22+/- 4). Particulars: salmonella enterica subsp. enterica serovar typhimurium. Type of data set: toxicity. The procedure, abridged:
as §1

A short description of data set [4]: Mutagenic activity in Salmonella Typhimurium TA102 assessed as increase in number of revertants at 100 ug/plate by Ames test presence of S9 fraction (Rvb=369+/-34). The class given is toxicity. The settings on record: salmonella enterica subsp. enterica serovar typhimurium. The procedure, abridged: as §1
Data set [5] can be described thus: Mutagenic activity in Salmonella Typhimurium TA97a assessed as increase in number of revertants at 40 ug/plate by Ames test presence of S9 fraction (Rvb=154+/-18). The class given is toxicity. Particulars: salmonella enterica subsp. enterica serovar typhimurium. The procedure, abridged: as §1
Data set [6] can be described thus: Mutagenic activity in Salmonella Typhimurium TA100 assessed as increase in number of revertants at 100 ug/plate by Ames test absence of S9 fraction (Rvb=108+/-5). The settings on record: salmonella enterica subsp. enterica serovar typhimurium.
Data set [7] can be described thus: Mutagenic activity in Salmonella Typhimurium TA100 assessed as increase in number of revertants at 80 ug/plate by Ames test presence of S9 fraction (Rvb=124+/-13). Type of data set: toxicity. Particulars: salmonella enterica subsp. enterica serovar typhimurium. The procedure, abridged: as §1
A short description of data set [8]: Mutagenic activity in Salmonella Typhimurium TA98 assessed as increase in number of revertants at 80 ug/plate by Ames test absence of S9 fraction (Rvb=22+/- 4). The settings on record: salmonella enterica subsp. enterica serovar typhimurium. Type of data set: toxicity. The essentials:
as §1

Data set [9] is described as follows: Mutagenic activity in Salmonella Typhimurium TA98 assessed as increase in number of revertants at 80 ug/plate by Ames test presence of S9 fraction (Rvb=34+/- 4). The class given is toxicity. The settings on record: salmonella enterica subsp. enterica serovar typhimurium. The procedure, abridged: as §1
Data set [10] is described as follows: Mutagenic activity in Salmonella Typhimurium TA102 assessed as increase in number of revertants at 40 ug/plate by Ames test presence of S9 fraction (Rvb=369+/-34). The settings on record: salmonella enterica subsp. enterica serovar typhimurium. The class given is toxicity. The essentials: as §1
Data set [11] in a line: Mutagenic activity in Salmonella Typhimurium TA97a assessed as increase in number of revertants at 40 ug/plate by Ames test absence of S9 fraction (Rvb=146+/- 8). Type of data set: toxicity. The settings on record: salmonella enterica subsp. enterica serovar typhimurium. The procedure, abridged:
as §1

Data set [12] can be described thus: Mutagenic activity in Salmonella typhimurium TA100 assessed as increase in number of revertants at 60 ug/plate by Ames test absence of S9 fraction (Rvb=108+/-5). The class given is toxicity. Particulars: salmonella enterica subsp. enterica serovar typhimurium. The procedure, abridged: as §1
The nature of data set [13]: Mutagenic activity in Salmonella typhimurium TA102 assessed as increase in number of revertants at 80 ug/plate by Ames test presence of S9 fraction (Rvb=369+/-34). The class given is toxicity. Particulars: salmonella enterica subsp. enterica serovar typhimurium. The essentials:
as §1

Data set [14] can be described thus: Mutagenic activity in Salmonella Typhimurium TA100 assessed as increase in number of revertants at 40 ug/plate by Ames test absence of S9 fraction (Rvb=108+/-5). The settings on record: salmonella enterica subsp. enterica serovar typhimurium. The class given is toxicity. The essentials:
as §1

Data set [15] is described as follows: Mutagenic activity in Salmonella typhimurium TA100 assessed as increase in number of revertants at 80 ug/plate by Ames test absence of S9 fraction (Rvb=108+/-5). The class given is toxicity. Particulars: salmonella enterica subsp. enterica serovar typhimurium. The essentials:
as §1

The nature of data set [16]: Mutagenic activity in Salmonella typhimurium TA100 assessed as increase in number of revertants at 40 ug/plate by Ames test presence of S9 fraction (Rvb=124+/-13). Type of data set: toxicity. Particulars: salmonella enterica subsp. enterica serovar typhimurium. The procedure, abridged: as §1
A short description of data set [17]: Mutagenic activity in Salmonella Typhimurium TA102 assessed as increase in number of revertants at 80 ug/plate by Ames test absence of S9 fraction (Rvb=290+/-10). Type of data set: toxicity. The settings on record: salmonella enterica subsp. enterica serovar typhimurium. The essentials: as §1
Data set [18] is described as follows: Mutagenic activity in Salmonella typhimurium TA98 assessed as increase in number of revertants at 40 ug/plate by Ames test absence of S9 fraction (Rvb=22+/- 4). Type of data set: toxicity. Particulars: salmonella enterica subsp. enterica serovar typhimurium. The procedure, abridged:
as §1

The test system of another data set is CHO. As to the kind of experiment: Cytotoxicity activity against CHO cells assessed as cell viability after 24 hrs by WST1 test. The class given is cell-based, Cricetulus griseus. The settings on record: chinese hamster. The procedure, abridged:
(§2)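 CHO-K1 cells in McCoy's 5A with 10% fetal calf serum are seeded and incubated overnight at 37 °C, 5% CO2. A range of compound concentrations is added in triplicate cultures (final DMSO below 0.2%) for 2 or 24 h. Cells are washed three times in PBS, then given 10% WST1 in medium for 30 min. Viability is read as absorbance at 450 nm.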
In general terms: Tetrazolium assays rely on reduction of a dye to a coloured formazan, in cell work by metabolically active cells.

Data set [19] can be described thus: Mutagenic activity in Salmonella Typhimurium TA100 assessed as increase in number of revertants at 60 ug/plate by Ames test presence of S9 fraction (Rvb=124+/-13). Type of data set: toxicity. The settings on record: salmonella enterica subsp. enterica serovar typhimurium. The essentials:
as §1

A short description of data set [20]: Mutagenic activity in Salmonella Typhimurium TA102 assessed as increase in number of revertants at 40 ug/plate by Ames test absence of S9 fraction (Rvb=290+/-10). The class given is toxicity. Particulars: salmonella enterica subsp. enterica serovar typhimurium. The procedure, abridged: as §1
Data set [21] can be described thus: Mutagenic activity in Salmonella typhimurium TA100 assessed as increase in number of revertants at 100 ug/plate by Ames test presence of S9 fraction (Rvb=124+/-13). The class given is toxicity. Particulars: salmonella enterica subsp. enterica serovar typhimurium. The essentials: as §1
Data set [22] can be described thus: Mutagenic activity in Salmonella Typhimurium TA97a assessed as increase in number of revertants at 100 ug/plate by Ames test presence of S9 fraction (Rvb=154+/-18). Type of data set: toxicity. The settings on record: salmonella enterica subsp. enterica serovar typhimurium. The essentials:
as §1

Data set [23] in a line: Mutagenic activity in Salmonella Typhimurium TA98 assessed as increase in number of revertants at 100 ug/plate by Ames test presence of S9 fraction (Rvb=34+/- 4). The class given is toxicity. Particulars: salmonella enterica subsp. enterica serovar typhimurium. The essentials:
as §1

A short description of data set [24]: Mutagenic activity in Salmonella Typhimurium TA98 assessed as increase in number of revertants at 100 ug/plate by Ames test absence of S9 fraction (Rvb=22+/- 4). Particulars: salmonella enterica subsp. enterica serovar typhimurium. Type of data set: toxicity. The essentials: as §1
A short description of data set [25]: Mutagenic activity in Salmonella Typhimurium TA102 assessed as increase in number of revertants at 60 ug/plate by Ames test absence of S9 fraction (Rvb=290+/-10). Type of data set: toxicity. Particulars: salmonella enterica subsp. enterica serovar typhimurium. The procedure, abridged:
as §1

Data set [26] can be described thus: Mutagenic activity in Salmonella typhimurium TA97a assessed as increase in number of revertants at 60 ug/plate by Ames test absence of S9 fraction (Rvb=146+/- 8). Particulars: salmonella enterica subsp. enterica serovar typhimurium. The class given is toxicity. The procedure, abridged: as §1
Data set [27] is described as follows: Mutagenic activity in Salmonella typhimurium TA97a assessed as increase in number of revertants at 80 ug/plate by Ames test presence of S9 fraction (Rvb=154+/-18). The class given is toxicity. The settings on record: salmonella enterica subsp. enterica serovar typhimurium. The essentials: as §1
The nature of data set [28]: Mutagenic activity in Salmonella typhimurium TA98 assessed as increase in number of revertants at 40 ug/plate by Ames test presence of S9 fraction (Rvb=34+/- 4). The settings on record: salmonella enterica subsp. enterica serovar typhimurium. Type of data set: toxicity. The essentials: as §1
Data set [29] in a line: Mutagenic activity in Salmonella typhimurium TA97a assessed as increase in number of revertants at 60 ug/plate by Ames test presence of S9 fraction (Rvb=154+/-18). Type of data set: toxicity. Particulars: salmonella enterica subsp. enterica serovar typhimurium. The essentials:
as §1

Data set [30] is described as follows: Mutagenic activity in Salmonella Typhimurium TA97a assessed as increase in number of revertants at 80 ug/plate by Ames test absence of S9 fraction (Rvb=146+/- 8). Type of data set: toxicity. The settings on record: salmonella enterica subsp. enterica serovar typhimurium. The procedure, abridged: as §1
The nature of data set [31]: Cytotoxicity activity against CHO cells assessed as cell viability after 2 hrs by WST1 test. Type of data set: cell-based, Cricetulus griseus. The settings on record: chinese hamster, read-out: Activity. The essentials:
as §2

Data set [32] can be described thus: Mutagenic activity in Salmonella typhimurium TA98 assessed as increase in number of revertants at 60 ug/plate by Ames test presence of S9 fraction (Rvb=34+/- 4). The class given is toxicity. The settings on record: salmonella enterica subsp. enterica serovar typhimurium. The procedure, abridged:
as §1

The nature of data set [33]: Mutagenic activity in Salmonella Typhimurium TA102 assessed as increase in number of revertants at 100 ug/plate by Ames test absence of S9 fraction (Rvb=290+/-10). Particulars: salmonella enterica subsp. enterica serovar typhimurium. The class given is toxicity. The essentials:
as §1

A short description of data set [34]: Mutagenic activity in Salmonella Typhimurium TA97a assessed as increase in number of revertants at 100 ug/plate by Ames test absence of S9 fraction (Rvb=146+/- 8). The settings on record: salmonella enterica subsp. enterica serovar typhimurium. The class given is toxicity. The procedure, abridged: as §1

Turning to `COc1ccc2nc3cc(Cl)ccc3c(NCCCNCCCl)c2c1`, the Activity in data set [1] is recorded as 1287.

For the compound `C=C[C@@H]1C2=CCOC(=O)C2=CO[C@H]1O[C@@H]1O[C@H](CO)[C@@H](O)[C@H](O)[C@H]1O` [GENTIOPICROSIDE], the Activity in [2] worked out at 385; in [3] it was 22; in data set [4], 385; in data set [5], 274; in data set [6], 136; in data set [7], 140. The Activity turned out to be 26 in data set [8]; 28 in data set [9]; 376 in [10]; 188 in [11]; 135 in [12]; 413 in data set [13]. For the same compound, the Activity is reported as 117 in data set [14]; 138 in data set [15]; 119 in [16]; 395 in data set [17]; 19 in data set [18]; “Non-toxic” in the data set with CHO. Moreover, the Activity amounted to 116 in data set [19]; 368 in data set [20]; 138 in data set [21]; 173 in [22]; 31 in data set [23]; 26 in [24]. Also, the Activity in data set [25] stood at 378; in [26], 174; in data set [27], 178; in data set [28] it was 32; in data set [29], 186; in [30], 180. Further, the Activity in [32] turned out to be 29; in [33] it was 392; in [34], 180. The viability at 2 h in data set [31] came to 95%.
